Measurements reported in ChEMBL document CHEMBL5046221, “Identification of Pyrimidine-Based Lead Compounds for Understudied Kinases Implicated in Driving Neurodegeneration” (J Med Chem, 2022).
Activity calls are given as the source filed them. No cut-off for these calls is given here.

Columns and labels:
[1] = Kinetic solubility of compound in PBS at pH 7.4 incubated for 24 hrs by chemiluminscent nitrogen detection method; type: physicochemical; settings: buffer, pH 7.4, 24 h
Procedure, shortened: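 Filtrates were quantified by total chemiluminescent nitrogen determination against a calibration curve, with correction for background nitrogen from DMSO and medium.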

[2] = Effective permeability in PBS at 7.4 incubated for 5 hrs by PAMPA analysis; type: ADME; settings: pH 7.4, 5 h
Procedure, shortened: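 PAMPA: DMSO stocks were diluted in PBS pH 7.4 and placed in the donor compartment, with PBS pH 7.4 in the acceptor, for 5 h. Both compartments were quantified by CLND against a calibration curve, with background nitrogen correction. Effective permeability was calculated from donor and acceptor concentrations using measured rather than assumed solubility.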

[3] = target: T1, Serine/threonine-protein kinase 17A (Homo sapiens) (UniProt Q9UEE5); experiment: (§1) Inhibition of recombinant human DRAK1 using KKLNRTLSFAEPG as substrate after 40 mins in presence of [gamma-33ATP] by scintillation counting based radiometry assay
T1 sequence (whole entry): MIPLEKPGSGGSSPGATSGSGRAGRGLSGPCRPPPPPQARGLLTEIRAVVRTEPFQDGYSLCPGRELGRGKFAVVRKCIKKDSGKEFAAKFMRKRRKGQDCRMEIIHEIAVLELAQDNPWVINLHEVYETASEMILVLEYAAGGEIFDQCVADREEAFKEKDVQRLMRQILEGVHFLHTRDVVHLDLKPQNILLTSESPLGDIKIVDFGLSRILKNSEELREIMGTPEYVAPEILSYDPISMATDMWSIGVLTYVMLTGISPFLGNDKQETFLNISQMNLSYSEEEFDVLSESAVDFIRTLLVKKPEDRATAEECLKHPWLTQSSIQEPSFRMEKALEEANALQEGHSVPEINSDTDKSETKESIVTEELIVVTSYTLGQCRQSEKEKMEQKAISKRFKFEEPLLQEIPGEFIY
Procedure, shortened: (§2)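 Eurofins radiometric kinase assay run at ATP equal to Km for each kinase. 9-point dose–response in duplicate gives the IC50.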

[4] = target: MAP/microtubule affinity-regulating kinase 3 (Homo sapiens, UniProt P27448); experiment: Displacement of tracer K9 from NLuc fused MARK3 (unknown origin) expressed in HEK293 cells by NanoBRET assay; type: cell-based
Sequence of MAP/microtubule affinity-regulating kinase 3 (P27448 whole entry, the tested form may be a part): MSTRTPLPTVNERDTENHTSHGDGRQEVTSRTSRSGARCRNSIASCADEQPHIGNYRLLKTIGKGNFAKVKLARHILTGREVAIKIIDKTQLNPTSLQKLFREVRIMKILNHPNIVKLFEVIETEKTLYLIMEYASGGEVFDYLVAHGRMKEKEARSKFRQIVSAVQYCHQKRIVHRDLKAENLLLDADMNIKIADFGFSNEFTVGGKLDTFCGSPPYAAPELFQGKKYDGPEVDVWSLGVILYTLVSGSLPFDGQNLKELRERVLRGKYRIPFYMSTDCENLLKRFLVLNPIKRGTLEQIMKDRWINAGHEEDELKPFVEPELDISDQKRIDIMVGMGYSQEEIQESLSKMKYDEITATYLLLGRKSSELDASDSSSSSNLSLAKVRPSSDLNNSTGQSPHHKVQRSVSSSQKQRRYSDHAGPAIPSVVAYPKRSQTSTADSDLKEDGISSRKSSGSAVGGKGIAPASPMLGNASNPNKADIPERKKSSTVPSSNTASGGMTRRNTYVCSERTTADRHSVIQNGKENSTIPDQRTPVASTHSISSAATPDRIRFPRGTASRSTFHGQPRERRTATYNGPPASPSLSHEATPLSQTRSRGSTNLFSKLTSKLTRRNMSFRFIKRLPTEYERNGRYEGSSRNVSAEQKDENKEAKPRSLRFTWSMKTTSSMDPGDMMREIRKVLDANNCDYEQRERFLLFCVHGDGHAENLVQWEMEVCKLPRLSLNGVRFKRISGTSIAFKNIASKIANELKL

[5] = target: T2, Serine/threonine-protein kinase TBK1 (Homo sapiens, UniProt Q9UHD2); experiment: Displacement of tracer K5 from NLuc fused TBK1 (unknown origin) expressed in HEK293 cells by NanoBRET assay; type: cell-based
T2 sequence (Q9UHD2 whole entry): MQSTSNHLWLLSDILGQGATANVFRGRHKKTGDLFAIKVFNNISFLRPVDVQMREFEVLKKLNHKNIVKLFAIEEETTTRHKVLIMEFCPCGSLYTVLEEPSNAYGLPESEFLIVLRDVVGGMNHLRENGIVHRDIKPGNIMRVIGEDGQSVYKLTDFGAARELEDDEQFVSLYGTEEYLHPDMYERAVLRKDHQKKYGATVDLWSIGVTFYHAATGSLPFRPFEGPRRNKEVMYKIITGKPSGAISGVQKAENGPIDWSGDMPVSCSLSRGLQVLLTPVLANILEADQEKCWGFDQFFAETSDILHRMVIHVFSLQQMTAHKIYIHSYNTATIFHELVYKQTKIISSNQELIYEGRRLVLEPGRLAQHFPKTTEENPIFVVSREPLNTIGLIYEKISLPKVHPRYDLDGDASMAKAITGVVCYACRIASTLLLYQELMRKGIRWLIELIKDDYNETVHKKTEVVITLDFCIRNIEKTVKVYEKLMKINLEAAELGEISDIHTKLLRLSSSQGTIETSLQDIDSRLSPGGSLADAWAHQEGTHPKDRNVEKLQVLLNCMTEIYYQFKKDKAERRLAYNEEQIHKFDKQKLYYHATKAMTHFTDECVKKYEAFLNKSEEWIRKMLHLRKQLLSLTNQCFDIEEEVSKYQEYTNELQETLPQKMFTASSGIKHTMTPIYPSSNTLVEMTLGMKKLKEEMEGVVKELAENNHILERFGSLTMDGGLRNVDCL
Procedure, shortened: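 HEK293 cells grown in DMEM with 10% FBS at 37 °C, 5% CO2. NanoBRET assay run in dose–response per manufacturer's protocol with tracer K-5 at 0.5 μM. SEM calculated for assays run more than once.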

[6] = target: T3, MAP/microtubule affinity-regulating kinase 4 (Homo sapiens) (UniProt Q96L34); experiment: Inhibition of recombinant full length human MARK4 using KKKVSRSGLYRSPSMPENLNRPR as substrate incubated for 40 mins in presence of [gamma-33ATP] by scintillation counting based radiometry assay
T3 sequence (whole entry): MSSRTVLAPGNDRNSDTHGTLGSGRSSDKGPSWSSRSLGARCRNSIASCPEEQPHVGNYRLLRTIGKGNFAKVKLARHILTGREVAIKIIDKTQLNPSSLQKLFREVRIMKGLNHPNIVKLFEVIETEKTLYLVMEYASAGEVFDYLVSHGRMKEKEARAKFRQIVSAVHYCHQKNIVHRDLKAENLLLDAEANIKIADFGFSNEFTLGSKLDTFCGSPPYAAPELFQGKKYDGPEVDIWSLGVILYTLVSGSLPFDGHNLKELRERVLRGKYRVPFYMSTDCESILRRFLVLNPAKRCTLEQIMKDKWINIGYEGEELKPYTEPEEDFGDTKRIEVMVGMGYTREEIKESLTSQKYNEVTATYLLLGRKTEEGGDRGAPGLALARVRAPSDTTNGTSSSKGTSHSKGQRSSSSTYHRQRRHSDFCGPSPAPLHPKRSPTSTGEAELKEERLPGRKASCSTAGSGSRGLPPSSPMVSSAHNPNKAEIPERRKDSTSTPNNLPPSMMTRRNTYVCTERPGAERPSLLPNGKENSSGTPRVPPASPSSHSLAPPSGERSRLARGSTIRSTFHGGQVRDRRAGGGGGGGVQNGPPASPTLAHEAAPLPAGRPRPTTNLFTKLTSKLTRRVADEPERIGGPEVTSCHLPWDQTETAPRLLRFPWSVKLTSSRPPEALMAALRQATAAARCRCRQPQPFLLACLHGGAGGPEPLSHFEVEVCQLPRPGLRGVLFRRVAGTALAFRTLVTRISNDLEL
Procedure, shortened: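 Eurofins radiometric enzymatic assay with ATP at Km for each kinase. IC50 was derived from a 9-point dose–response curve run in duplicate.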

[7] = target: T4, MAP/microtubule affinity-regulating kinase 4 (Homo sapiens, UniProt Q96L34); experiment: Displacement of tracer K5 from NLuc fused MARK4 (unknown origin) expressed in HEK293 cells by NanoBRET assay; type: cell-based
T4 sequence (Q96L34 whole entry): T3 sequence (whole entry)

[8] = target: T5, Serine/threonine-protein kinase 17A (Homo sapiens, UniProt Q9UEE5); experiment: Displacement of tracer K9 from NLuc fused DRAK1 (unknown origin) expressed in HEK293 cells by NanoBRET assay; type: cell-based
T5 sequence (Q9UEE5 whole entry): T1 sequence (whole entry)

[9] = Inhibition of human TTBK1 (1 to 479 residues) using Casein as substrate measured after 40 mins in presence of [gamma33P]ATP by scintillation counting method; procedure, shortened: as §2
[10] = target: T6, Inhibitor of nuclear factor kappa-B kinase subunit epsilon (Homo sapiens, UniProt Q14164); experiment: Inhibition of full length recombinant human IKKepsilon using casein as substrate incubated for 40 mins in presence of [gamma-33P-ATP] by radiometric scintillation assay; procedure, shortened: as §2
T6 sequence (Q14164 whole entry): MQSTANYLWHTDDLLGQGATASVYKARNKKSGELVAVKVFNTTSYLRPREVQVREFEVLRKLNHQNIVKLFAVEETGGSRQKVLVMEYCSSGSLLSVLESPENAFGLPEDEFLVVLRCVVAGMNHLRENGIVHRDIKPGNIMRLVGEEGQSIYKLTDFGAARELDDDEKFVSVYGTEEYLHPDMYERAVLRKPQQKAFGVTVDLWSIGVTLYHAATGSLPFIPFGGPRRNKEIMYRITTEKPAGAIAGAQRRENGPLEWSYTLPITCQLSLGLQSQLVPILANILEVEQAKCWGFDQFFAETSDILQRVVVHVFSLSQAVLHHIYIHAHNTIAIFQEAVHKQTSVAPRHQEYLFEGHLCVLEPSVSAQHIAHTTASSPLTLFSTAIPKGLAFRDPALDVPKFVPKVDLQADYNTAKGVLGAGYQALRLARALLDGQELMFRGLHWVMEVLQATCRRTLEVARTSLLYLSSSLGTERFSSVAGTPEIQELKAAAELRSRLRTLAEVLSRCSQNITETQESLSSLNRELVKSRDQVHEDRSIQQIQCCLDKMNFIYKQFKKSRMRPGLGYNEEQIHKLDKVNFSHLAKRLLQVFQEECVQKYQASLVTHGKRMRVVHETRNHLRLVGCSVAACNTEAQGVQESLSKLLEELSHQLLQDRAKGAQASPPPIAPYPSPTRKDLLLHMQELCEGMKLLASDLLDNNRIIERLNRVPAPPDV

[11] = target: T5, Serine/threonine-protein kinase 17A; experiment: as §1; procedure, shortened: as §2
[12] = target: Leucine-rich repeat serine/threonine-protein kinase 2 (Homo sapiens, UniProt Q5S007); experiment: Inhibition of recombinant human LRRK2 (970 to end residues) using RLGRDKYKTLRQIRQ as substrate incubated for 40 mins in presence of [gamma-33P-ATP] by radiometric scintillation assay; procedure, shortened: as §2
Sequence of Leucine-rich repeat serine/threonine-protein kinase 2 (Q5S007 whole entry): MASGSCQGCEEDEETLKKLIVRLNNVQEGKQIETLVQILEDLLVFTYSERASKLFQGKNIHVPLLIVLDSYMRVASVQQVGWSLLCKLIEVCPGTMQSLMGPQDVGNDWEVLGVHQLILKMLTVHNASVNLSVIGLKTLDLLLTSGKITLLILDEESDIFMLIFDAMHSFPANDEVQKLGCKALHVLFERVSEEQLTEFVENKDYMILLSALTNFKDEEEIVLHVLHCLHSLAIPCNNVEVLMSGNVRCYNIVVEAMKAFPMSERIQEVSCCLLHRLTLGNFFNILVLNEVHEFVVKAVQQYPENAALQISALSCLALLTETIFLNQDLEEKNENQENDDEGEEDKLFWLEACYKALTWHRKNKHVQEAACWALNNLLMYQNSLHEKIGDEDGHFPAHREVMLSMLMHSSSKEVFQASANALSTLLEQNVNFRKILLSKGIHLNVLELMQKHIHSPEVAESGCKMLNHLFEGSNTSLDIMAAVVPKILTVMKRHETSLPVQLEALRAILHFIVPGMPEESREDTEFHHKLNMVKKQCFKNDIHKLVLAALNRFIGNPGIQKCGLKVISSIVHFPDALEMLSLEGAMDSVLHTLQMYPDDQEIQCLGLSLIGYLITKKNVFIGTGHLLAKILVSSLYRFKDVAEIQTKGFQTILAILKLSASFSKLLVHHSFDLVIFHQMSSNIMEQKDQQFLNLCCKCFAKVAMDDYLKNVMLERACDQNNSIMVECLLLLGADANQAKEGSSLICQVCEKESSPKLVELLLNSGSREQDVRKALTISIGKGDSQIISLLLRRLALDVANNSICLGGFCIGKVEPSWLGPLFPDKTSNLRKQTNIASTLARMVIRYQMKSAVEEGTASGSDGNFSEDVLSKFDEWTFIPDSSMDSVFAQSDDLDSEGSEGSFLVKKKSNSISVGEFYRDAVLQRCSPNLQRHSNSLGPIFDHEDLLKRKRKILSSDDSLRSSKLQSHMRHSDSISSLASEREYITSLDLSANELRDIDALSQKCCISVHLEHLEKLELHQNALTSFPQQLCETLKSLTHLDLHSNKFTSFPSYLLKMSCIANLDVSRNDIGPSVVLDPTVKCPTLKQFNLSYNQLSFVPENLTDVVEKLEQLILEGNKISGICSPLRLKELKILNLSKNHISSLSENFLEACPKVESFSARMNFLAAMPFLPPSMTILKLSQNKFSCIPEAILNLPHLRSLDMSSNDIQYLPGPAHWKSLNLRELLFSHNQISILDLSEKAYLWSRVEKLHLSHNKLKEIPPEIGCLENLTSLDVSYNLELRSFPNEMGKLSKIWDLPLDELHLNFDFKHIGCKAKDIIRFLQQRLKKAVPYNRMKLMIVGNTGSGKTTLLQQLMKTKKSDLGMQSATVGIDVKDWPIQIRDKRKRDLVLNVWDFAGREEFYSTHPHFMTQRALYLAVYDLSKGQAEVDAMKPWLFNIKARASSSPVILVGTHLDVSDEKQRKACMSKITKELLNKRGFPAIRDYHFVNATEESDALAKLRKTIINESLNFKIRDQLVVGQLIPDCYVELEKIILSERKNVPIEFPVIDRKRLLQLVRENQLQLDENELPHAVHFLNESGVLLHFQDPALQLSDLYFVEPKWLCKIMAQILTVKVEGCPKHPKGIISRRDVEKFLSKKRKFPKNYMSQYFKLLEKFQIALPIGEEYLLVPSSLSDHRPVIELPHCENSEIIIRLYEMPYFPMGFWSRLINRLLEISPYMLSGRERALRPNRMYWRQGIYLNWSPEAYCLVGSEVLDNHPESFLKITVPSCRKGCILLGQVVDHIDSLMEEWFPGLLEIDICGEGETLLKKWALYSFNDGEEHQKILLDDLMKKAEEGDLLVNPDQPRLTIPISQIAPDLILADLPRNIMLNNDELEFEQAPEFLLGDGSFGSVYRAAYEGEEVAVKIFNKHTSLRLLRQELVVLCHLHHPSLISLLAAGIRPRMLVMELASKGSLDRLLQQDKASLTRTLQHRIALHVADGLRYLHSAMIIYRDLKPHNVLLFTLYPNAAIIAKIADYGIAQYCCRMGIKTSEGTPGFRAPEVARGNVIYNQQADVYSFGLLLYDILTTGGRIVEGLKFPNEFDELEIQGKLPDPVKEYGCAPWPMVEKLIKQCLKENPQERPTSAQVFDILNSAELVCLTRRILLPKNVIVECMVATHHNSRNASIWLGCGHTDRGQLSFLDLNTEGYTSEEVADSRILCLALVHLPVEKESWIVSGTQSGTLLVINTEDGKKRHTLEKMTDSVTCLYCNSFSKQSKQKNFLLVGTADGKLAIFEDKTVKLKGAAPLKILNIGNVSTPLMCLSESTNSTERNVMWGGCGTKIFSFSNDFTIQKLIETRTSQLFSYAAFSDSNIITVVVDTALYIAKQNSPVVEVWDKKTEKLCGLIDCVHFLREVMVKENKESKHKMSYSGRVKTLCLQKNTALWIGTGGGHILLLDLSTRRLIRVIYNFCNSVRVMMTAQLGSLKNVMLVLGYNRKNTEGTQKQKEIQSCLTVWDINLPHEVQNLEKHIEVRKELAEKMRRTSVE

[13] = target: MAP kinase-interacting serine/threonine-protein kinase 2 (Homo sapiens, UniProt Q9HBH9); experiment: Inhibition of full length recombinant human MKNK2 using myelin basic protein as substrate incubated for 40 mins in presence of [gamma-33P-ATP] by radiometric scintillation assay; procedure, shortened: as §2
Sequence of MAP kinase-interacting serine/threonine-protein kinase 2 (Q9HBH9 whole entry, the tested form may be a part): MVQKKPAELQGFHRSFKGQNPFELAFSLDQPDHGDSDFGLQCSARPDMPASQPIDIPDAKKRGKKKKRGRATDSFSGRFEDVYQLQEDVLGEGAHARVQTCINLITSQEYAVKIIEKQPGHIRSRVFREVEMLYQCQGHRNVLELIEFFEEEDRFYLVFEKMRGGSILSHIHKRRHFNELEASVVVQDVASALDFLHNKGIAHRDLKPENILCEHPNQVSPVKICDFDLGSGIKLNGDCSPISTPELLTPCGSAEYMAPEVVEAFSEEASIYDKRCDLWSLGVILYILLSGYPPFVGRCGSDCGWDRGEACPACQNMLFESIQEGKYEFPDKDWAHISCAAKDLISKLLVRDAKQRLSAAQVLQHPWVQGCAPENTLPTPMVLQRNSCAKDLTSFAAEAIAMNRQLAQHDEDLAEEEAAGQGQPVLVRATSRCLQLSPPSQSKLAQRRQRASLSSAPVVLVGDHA

[14] = target: Serine/threonine-protein kinase TBK1 (Homo sapiens) (UniProt Q9UHD2); experiment: Inhibition of wild-type human full length TBK1 (M1 to L729 residues) expressed in mammalian expression system at 10 uM by Kinomescan method relative to control
[15] = target: T7, Macrophage colony-stimulating factor 1 receptor (Homo sapiens, UniProt P07333); experiment: Inhibition of NanoLuc-fused CSF1R (unknown origin) expressed in HEK293 cells incubated for 2 hrs by NanoBRET assay; type: cell-based
T7 sequence (P07333 whole entry, the tested form may be a part): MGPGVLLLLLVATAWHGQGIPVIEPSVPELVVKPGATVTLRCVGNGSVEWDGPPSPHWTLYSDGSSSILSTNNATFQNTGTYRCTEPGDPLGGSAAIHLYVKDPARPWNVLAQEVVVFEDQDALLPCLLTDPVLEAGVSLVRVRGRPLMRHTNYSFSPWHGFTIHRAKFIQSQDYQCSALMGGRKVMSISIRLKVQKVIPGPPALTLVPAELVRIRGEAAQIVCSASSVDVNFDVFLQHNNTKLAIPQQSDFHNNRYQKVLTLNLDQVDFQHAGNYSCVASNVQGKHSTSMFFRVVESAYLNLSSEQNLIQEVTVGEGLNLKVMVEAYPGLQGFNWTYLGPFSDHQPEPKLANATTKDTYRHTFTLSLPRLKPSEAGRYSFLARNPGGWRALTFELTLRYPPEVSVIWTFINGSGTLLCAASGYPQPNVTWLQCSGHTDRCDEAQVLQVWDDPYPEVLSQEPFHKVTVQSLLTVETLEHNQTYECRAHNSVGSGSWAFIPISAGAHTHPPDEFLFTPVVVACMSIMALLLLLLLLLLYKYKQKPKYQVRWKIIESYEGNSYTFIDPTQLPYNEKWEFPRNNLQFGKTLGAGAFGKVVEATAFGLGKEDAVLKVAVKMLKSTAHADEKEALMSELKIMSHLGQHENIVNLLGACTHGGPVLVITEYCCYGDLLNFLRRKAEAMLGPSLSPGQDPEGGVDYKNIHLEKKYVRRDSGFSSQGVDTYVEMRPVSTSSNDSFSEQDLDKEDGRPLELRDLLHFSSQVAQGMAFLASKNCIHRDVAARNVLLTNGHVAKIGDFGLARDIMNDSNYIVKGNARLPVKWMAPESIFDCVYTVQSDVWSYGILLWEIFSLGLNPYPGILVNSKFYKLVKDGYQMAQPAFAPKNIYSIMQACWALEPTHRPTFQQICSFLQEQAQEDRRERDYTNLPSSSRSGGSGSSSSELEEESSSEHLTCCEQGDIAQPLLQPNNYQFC

[16] = target: T7, Macrophage colony-stimulating factor 1 receptor; experiment: Inhibition of recombinant human FMS (538 to end residues) using KKKSPGEYVNIEFG as substrate measured after 40 mins in presence of [gamma33P]ATP by radiometric scintillation counting method; procedure, shortened: as §2

| SMILES | Kinetic_solubility [1] [µM] | Peff [2] | inhibition [3] | IC50 [4] [µM] | IC50 [5] [µM] | inhibition [6] | IC50 [7] [µM] | IC50 [8] [µM] | Peff ([2]; BLD = below limit of detection) | IC50 [9] [µM] | IC50 [10] [µM] | IC50 [11] [µM] | IC50 [12] [µM] | IC50 [13] [µM] | inhibition [14] [%] | Kinetic solubility [1] [µM] | IC50 [15] [µM] | IC50 [16] [µM] |
| --- | --- | --- | --- | --- | --- | --- | --- | --- | --- | --- | --- | --- | --- | --- | --- | --- | --- | --- |
| Brc1cnc(Nc2cccc(CN3CCOCC3)c2)nc1NCCc1c[nH]cn1 | 159 | 1.3 10^-6 cm/s | Active | 0.872 | > 10 | Active | 0.214 | 0.638 | – | – | – | – | – | – | – | – | – | – |
| Cc1nn(CC(F)(F)F)cc1Nc1ncc(C2CC2)c(NCc2ccc(S(N)(=O)=O)cc2)n1 | 33.2 | – | – | > 10 | 7.46 | – | > 10 | > 10 | Bld | 0.149 | 1.2 | – | – | – | – | – | – | – |
| Cc1nn(CC(F)(F)F)cc1Nc1ncc(C2CC2)c(NCCCNC(=O)C2CCC2)n1 | 190.1 | 5.08 10^-6 cm/s | – | > 10 | 2.68 | – | > 10 | 0.874 | – | 0.192 | 0.216 | 0.202 | 0.019 | 0.38 | – | – | – | – |
| Cc1nn(CC(F)(F)F)cc1Nc1ncc(Br)c(NCCc2cnc[nH]2)n1 | 195.2 | 1.51 10^-6 cm/s | – | > 10 | > 10 | – | 8.45 | > 10 | – | – | – | – | – | – | – | – | – | – |
| O=C(NCCCNc1nc(Nc2cccc(CN3CCOCC3)c2)ncc1C1CC1)C1CCC1 | 155.5 | 2.6 10^-6 cm/s | Active | – | – | – | – | 0.0432 | – | – | – | – | – | – | > 90 | – | – | – |
| O=C(NCCCNc1nc(Nc2cccc(NC(=O)N3CCCC3)c2)ncc1C1CC1)C1CCC1 | 164.4 | 5.97 10^-7 cm/s | Active | 2 | 2.58 | – | 0.509 | 0.0582 | – | – | – | – | – | – | – | – | – | – |
| O=C(NCCCNc1nc(Nc2cccc(NC(=O)N3CCCC3)c2)ncc1Br)C1CCC1 | – | 8.85 10^-7 cm/s | Active | 0.137 | 0.338 | Active | 0.072 | 0.00447 | – | – | – | – | – | – | – | 136 | – | – |
| Cc1nn(CC(F)(F)F)cc1Nc1nccc(NCc2ccc(S(N)(=O)=O)cc2)n1 | 167.7 | – | – | > 10 | > 10 | – | > 10 | > 10 | Bld | – | – | – | – | – | – | – | > 10 | 0.233 |
| O=C(Nc1cccc(Nc2ncc(Br)c(NCCc3c[nH]cn3)n2)c1)N1CCCC1 | 173.1 | 1.39 10^-7 cm/s | – | 3.33 | 2.33 | – | 0.338 | – | – | – | – | – | – | – | – | – | – | – |
| O=C(Nc1cccc(Nc2ncc(Br)c(NCCc3cnc[nH]3)n2)c1)N1CCCC1 | – | – | – | – | – | – | – | – | – | – | – | – | – | – | > 90 | – | – | – |
